Paper PMC3517043 (ChemMedChem, 2012)
Converted amounts (≈) assume the structure as drawn. Where two headings read alike, the source gives them in different places. Square brackets hold non-standard residues; d marks the D form. Ends that are not written are not given here. Peptide text beside a SMILES is read from it. NMeI = CC[C@H](C)[C@H](NC)C(=O)O; NMeV = CN[C@H](C(=O)O)C(C)C; NMeA = CN[C@@H](C)C(=O)O; Sar = CNCC(=O)O

Legend:
[1] = Solubility by filtration assay; format: physicochemical; conditions: pH 7.4
[2] = system: Aβ42-induced toxicity in differentiated PC-12 cells; format: cell-based, rat; conditions: for IC50: 24 h; for Decrease in activity relative to the corresponding N-Me-A analogue (MTT): original side-chain restored versus N-Me-A at the same position
[3] = system: Aβ42-induced toxicity in differentiated PC-12 cells; format: cell-based, rat; conditions: for IC50: 48 h; for Decrease in activity relative to the corresponding N-Me-A analogue (LDH): original side-chain restored versus N-Me-A at the same position
Aβ42 = conditions: read-out: IC50, inhibition of Aβ42 hexamer formation; photo-induced cross-linking of unmodified proteins; cited from earlier work
[4] = system: mouse primary hippocampal neurons; conditions: cited from earlier work
[5] = system: differentiated PC-12 cells; assay: Toxicity of peptides alone, MTT cell viability assay; format: cell-based, rat; conditions: peptide alone at 50 μM, 24 h
Procedure, shortened: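 PC-12 cells differentiated with nerve growth factor (50 ng/mL) for 48 h. Peptide dissolved in a small amount of 60 mM NaOH, diluted to 50 μM in culture medium, and incubated alone with cells for 24 h. Viability read by MTT kit. Controls were NaOH at matching concentration and medium alone. Percentage viability was scaled to 1 μM staurosporine, taken as 100% loss.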

| Compound | solubility at 1 min ([1]; 10 mM sodium phosphate buffer) [µM] | IC50 [2] [µM] | IC50 [3] [µM] | further results |
| --- | --- | --- | --- | --- |
| CC[C@H](C)[C@H](N)C(=O)N[C@H](C(=O)NCC(=O)N[C@@H](CC(C)C)C(=O)N[C@@H](CCSC)C(=O)N[C@H](C(=O)NCC(=O)NCC(=O)N(C)[C@@H](C)C(=O)N[C@H](C(=O)N[C@H](C(=O)N[C@@H](C)C(=O)O)[C@@H](C)CC)C(C)C)C(C)C)[C@@H](C)CC [[N-Me-A9]Aβ(31–42), IIGLMVGG-(N-Me)A-VIA] (H-IIGLMVGG[NMeA]VIA-OH; N-terminus assumed) | 115 ± 21 (≈ 130 µg/mL) | 6 ± 1 | 7 ± 1 | Improvement of IC50 relative to the parent peptide (MTT) ([2]; relative to Aβ(31–42)): 3 fold; Improvement of IC50 relative to the parent peptide (LDH) ([3]; relative to Aβ(31–42)): 6 fold |
| CC[C@H](C)[C@H](N)C(=O)N[C@H](C(=O)NCC(=O)N[C@@H](CC(C)C)C(=O)N[C@@H](CCSC)C(=O)N[C@H](C(=O)NCC(=O)N(C)[C@@H](C)C(=O)N[C@H](C(=O)N[C@H](C(=O)N[C@H](C(=O)N[C@@H](C)C(=O)O)[C@@H](C)CC)C(C)C)C(C)C)C(C)C)[C@@H](C)CC [[N-Me-A8]Aβ(31–42), IIGLMVG-(N-Me)A-WIA] (H-IIGLMVG[NMeA]VVIA-OH; N-terminus assumed) | 41 ± 12 (≈ 48 µg/mL) | 12 ± 1 | 14 ± 1 | – |
| CC[C@H](C)[C@H](N)C(=O)N[C@H](C(=O)NCC(=O)N[C@@H](CC(C)C)C(=O)N[C@@H](CCSC)C(=O)N[C@H](C(=O)NCC(=O)NCC(=O)N[C@H](C(=O)N[C@H](C(=O)N(C)[C@H](C(=O)N[C@@H](C)C(=O)O)[C@@H](C)CC)C(C)C)C(C)C)C(C)C)[C@@H](C)CC [[N-Me-I11]Aβ3(31–42), IIGLMVGGW-(N-Me)I-A] (H-IIGLMVGGVV[NMeI]A-OH; N-terminus assumed) | 132 ± 34 (≈ 153 µg/mL) | 13 ± 1 | 49 ± 3 | – |
| CC[C@H](C)[C@H](N)C(=O)N[C@H](C(=O)NCC(=O)N[C@@H](CC(C)C)C(=O)N[C@@H](CCSC)C(=O)N(C)[C@@H](C)C(=O)NCC(=O)NCC(=O)N[C@H](C(=O)N[C@H](C(=O)N[C@H](C(=O)N[C@@H](C)C(=O)O)[C@@H](C)CC)C(C)C)C(C)C)[C@@H](C)CC [[N-Me-A6]Aβ(31–42), IIGLM-(N-Me)A-GGWIA] (H-IIGLM[NMeA]GGVVIA-OH; N-terminus assumed) | 87 ± 18 (≈ 98.1 µg/mL) | – | – | – |
| CC[C@H](C)[C@H](N)C(=O)N[C@H](C(=O)N(C)CC(=O)N[C@@H](CC(C)C)C(=O)N[C@@H](CCSC)C(=O)N[C@H](C(=O)NCC(=O)NCC(=O)N[C@H](C(=O)N[C@H](C(=O)N[C@H](C(=O)N[C@@H](C)C(=O)O)[C@@H](C)CC)C(C)C)C(C)C)C(C)C)[C@@H](C)CC [[N-Me-G3]Aβ(31–42), II-(N-Me)G-LMVGGWIA] | 118 ± 11 (≈ 136 µg/mL) | 26 ± 1 | – | Decrease in activity relative to the corresponding N-Me-A analogue (MTT) [2]: 1.4 fold |
| CC[C@H](C)[C@H](N)C(=O)N[C@H](C(=O)NCC(=O)N[C@@H](CC(C)C)C(=O)N[C@@H](CCSC)C(=O)N[C@H](C(=O)NCC(=O)NCC(=O)N(C)[C@H](C(=O)N[C@H](C(=O)N[C@H](C(=O)N[C@@H](C)C(=O)O)[C@@H](C)CC)C(C)C)C(C)C)C(C)C)[C@@H](C)CC [[N-Me-V9]Aβ(31–42), IIGLMVGG-(N-Me)V-VIA] (H-IIGLMVGG[NMeV]VIA-OH; N-terminus assumed) | 136 ± 18 (≈ 157 µg/mL) | 6 ± 1 | 67 ± 8 | Decrease in activity relative to the corresponding N-Me-A analogue (LDH) [3]: 9.6 fold |
| IIGLMVGGVVIA-OH [Aβ(31–42), IIGLMVGGVVIA] | – | 18 ± 1 | 43 ± 2 | solubility at 1 min [1]: 25 ± 4 µM; IC50 (Aβ42): 23 ± 4 µM; Rescue from Aβ42-induced inhibition of miniature excitatory postsynaptic current frequency [4]: rescued |
| CC[C@H](C)[C@H](N)C(=O)N[C@H](C(=O)NCC(=O)N[C@@H](CC(C)C)C(=O)N[C@@H](CCSC)C(=O)N[C@H](C(=O)N(C)[C@@H](C)C(=O)NCC(=O)N[C@H](C(=O)N[C@H](C(=O)N[C@H](C(=O)N[C@@H](C)C(=O)O)[C@@H](C)CC)C(C)C)C(C)C)C(C)C)[C@@H](C)CC [[N-Me-A7]Aβ(31–42), IIGLMV-(N-Me)A-GWIA] (H-IIGLMV[NMeA]GVVIA-OH; N-terminus assumed) | 88 ± 14 (≈ 103 µg/mL) | – | – | – |
| CC[C@H](C)[C@H](N)C(=O)N[C@H](C(=O)NCC(=O)N[C@@H](CC(C)C)C(=O)N[C@@H](CCSC)C(=O)N[C@H](C(=O)NCC(=O)NCC(=O)N[C@H](C(=O)N[C@H](C(=O)N(C)[C@@H](C)C(=O)N[C@@H](C)C(=O)O)C(C)C)C(C)C)C(C)C)[C@@H](C)CC [[N-Me-A11]Aβ(31–42), IIGLMVGGW-(N-Me)A-A] (H-IIGLMVGGVV[NMeA]A-OH; N-terminus assumed) | 86 ± 22 (≈ 95.8 µg/mL) | 10 ± 1 | 37 ± 3 | – |
| CC[C@H](C)[C@H](N)C(=O)N[C@H](C(=O)N(C)[C@@H](C)C(=O)N[C@@H](CC(C)C)C(=O)N[C@@H](CCSC)C(=O)N[C@H](C(=O)NCC(=O)NCC(=O)N[C@H](C(=O)N[C@H](C(=O)N[C@H](C(=O)N[C@@H](C)C(=O)O)[C@@H](C)CC)C(C)C)C(C)C)C(C)C)[C@@H](C)CC [[N-Me-A3]Aβ(31–42), II-(N-Me)A-LMVGGWIA] | 102 ± 16 (≈ 119 µg/mL) | 18 ± 1 | 34 ± 3 | – |
| CC[C@H](C)[C@H](N)C(=O)N[C@H](C(=O)NCC(=O)N[C@@H](CC(C)C)C(=O)N(C)[C@@H](C)C(=O)N[C@H](C(=O)NCC(=O)NCC(=O)N[C@H](C(=O)N[C@H](C(=O)N[C@H](C(=O)N[C@@H](C)C(=O)O)[C@@H](C)CC)C(C)C)C(C)C)C(C)C)[C@@H](C)CC [[N-Me-A5]Aβ(31–42), IIGL-(N-Me)A-VGGWIA] (H-IIGL[NMeA]VGGVVIA-OH; N-terminus assumed) | 105 ± 20 (≈ 115 µg/mL) | – | – | – |
| CC[C@H](C)[C@H](N)C(=O)N[C@H](C(=O)NCC(=O)N[C@@H](CC(C)C)C(=O)N[C@@H](CCSC)C(=O)N[C@H](C(=O)NCC(=O)NCC(=O)N[C@H](C(=O)N(C)[C@@H](C)C(=O)N[C@H](C(=O)N[C@@H](C)C(=O)O)[C@@H](C)CC)C(C)C)C(C)C)[C@@H](C)CC [[N-Me-A10]Aβ(31–42), IIGLMVGGV-(N-Me)A-IA] | – | – | – | solubility at 1 min [1]: 121 ± 28 µM (≈ 136 µg/mL) |
| CC[C@H](C)[C@H](N)C(=O)N[C@H](C(=O)NCC(=O)N(C)[C@@H](C)C(=O)N[C@@H](CCSC)C(=O)N[C@H](C(=O)NCC(=O)NCC(=O)N[C@H](C(=O)N[C@H](C(=O)N[C@H](C(=O)N[C@@H](C)C(=O)O)[C@@H](C)CC)C(C)C)C(C)C)C(C)C)[C@@H](C)CC [[N-Me-A4]Aβ(31–42), IIG-(N-Me)A-MVGGWIA] (H-IIG[NMeA]MVGGVVIA-OH; N-terminus assumed) | 127 ± 37 (≈ 141 µg/mL) | – | – | – |
| CC[C@H](C)[C@H](NC)C(=O)N[C@H](C(=O)NCC(=O)N[C@@H](CC(C)C)C(=O)N[C@@H](CCSC)C(=O)N[C@H](C(=O)NCC(=O)NCC(=O)N[C@H](C(=O)N[C@H](C(=O)N[C@H](C(=O)N[C@@H](C)C(=O)O)[C@@H](C)CC)C(C)C)C(C)C)C(C)C)[C@@H](C)CC [[N-Me-I1]Aβ3(31–42), (N-Me)I-IGLMVGGWIA] (H-[NMeI]IGLMVGGVVIA-OH; N-terminus assumed) | 7 ± 1 (≈ 8.09 µg/mL) | – | – | Toxicity of the peptide itself (cell viability, MTT) ([5]; listed as [N-Me-I1]Aβ(31–42)): as toxic as [N-Me-A1]Aβ(31–42) |
| CC[C@H](C)[C@H](N)C(=O)N[C@H](C(=O)NCC(=O)N[C@@H](CC(C)C)C(=O)N[C@@H](CCSC)C(=O)N[C@H](C(=O)NCC(=O)N(C)CC(=O)N[C@H](C(=O)N[C@H](C(=O)N[C@H](C(=O)N[C@@H](C)C(=O)O)[C@@H](C)CC)C(C)C)C(C)C)C(C)C)[C@@H](C)CC [[N-Me-G8]Aβ(31–42), IIGLMVG-(N-Me)G-WIA] (H-IIGLMVG[Sar]VVIA-OH; N-terminus assumed) | 18 ± 2 (≈ 20.8 µg/mL) | 28 ± 1 | 71 ± 20 | Decrease in activity relative to the corresponding N-Me-A analogue (MTT) [2]: 2.3 fold; Decrease in activity relative to the corresponding N-Me-A analogue (LDH) [3]: 5.0 fold |
| CC[C@H](C)[C@H](N)C(=O)N(C)[C@@H](C)C(=O)NCC(=O)N[C@@H](CC(C)C)C(=O)N[C@@H](CCSC)C(=O)N[C@H](C(=O)NCC(=O)NCC(=O)N[C@H](C(=O)N[C@H](C(=O)N[C@H](C(=O)N[C@@H](C)C(=O)O)[C@@H](C)CC)C(C)C)C(C)C)C(C)C [[N-Me-A2]Aβ(31–42), I-(N-Me)A-GLMVGGWIA] (H-I[NMeA]GLMVGGVVIA-OH; N-terminus assumed) | 101 ± 18 (≈ 112 µg/mL) | – | – | – |
| CC[C@H](C)[C@H](N)C(=O)N[C@H](C(=O)NCC(=O)N[C@@H](CC(C)C)C(=O)N[C@@H](CCSC)C(=O)N[C@H](C(=O)NCC(=O)NCC(=O)N[C@H](C(=O)N[C@H](C(=O)N[C@H](C(=O)N(C)[C@@H](C)C(=O)O)[C@@H](C)CC)C(C)C)C(C)C)C(C)C)[C@@H](C)CC [[N-Me-A12]Aβ(31–42)] (H-IIGLMVGGVVI[NMeA]-OH; N-terminus assumed) | 28 ± 13 (≈ 32.4 µg/mL) | – | – | – |
| CC[C@H](C)[C@H](NC(=O)[C@H](C)NC)C(=O)NCC(=O)N[C@@H](CC(C)C)C(=O)N[C@@H](CCSC)C(=O)N[C@H](C(=O)NCC(=O)NCC(=O)N[C@H](C(=O)N[C@H](C(=O)N[C@H](C(=O)N[C@@H](C)C(=O)O)[C@@H](C)CC)C(C)C)C(C)C)C(C)C [[N-Me-A1]Aβ(31–42), (N-Me)A-IGLMVGGWIA] (H-[NMeA]IGLMVGGVVIA-OH; N-terminus assumed) | 8 ± 1 (≈ 8.91 µg/mL) | – | – | Toxicity of the peptide itself (cell viability, MTT) [5]: toxic |
